# Reference: ChEMBL document CHEMBL4346672, “Antimicrobial and KPC/AmpC inhibitory activity of functionalized benzosiloxaboroles” (Eur J Med Chem, 2019)
# The source made the active and inactive calls. The rule behind the calls is not given here.
# What was measured:
# [1] = test system: Stenotrophomonas maltophilia; assay: Antibacterial activity against Stenotrophomonas maltophilia ATCC 13637 measured after 18 hrs by CLSI broth dilution method; assay type: functional; conditions: ATCC 13637, 18 h
# Outline: (§1)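 Broth MIC in Mueller-Hinton II broth following CLSI, compounds dissolved in DMSO. Strains subcultured twice on tryptic soy agar before testing. Growth read after 35 °C, 18 h.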
# Candida albicans = assay: Antifungal activity against Candida albicans ATCC 90028 assessed as decrease in fungal cell growth at 0.78 to 12.5 mg/L incubated for 24 hrs by CLSI broth dilution method; assay type: functional; conditions: ATCC 90028, 24 h
# Outline: (§2)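 Yeast broth dilution in RPMI 1640 with 2% glucose, compounds in DMSO. Yeasts pre-grown on Sabouraud dextrose agar. Growth read after 35 °C, 24 h.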
# Proteus mirabilis [2] = assay: Antibacterial activity against Proteus mirabilis ATCC 12453 assessed as diameter of zone inhibition measured after 18 hrs by CLSI disc diffusion method; assay type: functional
# Outline: (§3)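 Disc diffusion on Mueller-Hinton II agar. Compounds dissolved in DMSO. Strains stored at -80 °C and subcultured twice on tryptic soy agar before testing. Inhibition zones read after 35 °C, 18 h.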
# Saccharomyces cerevisiae [3] = assay: Antifungal activity against Saccharomyces cerevisiae ATCC 9763 assessed as decrease in fungal cell growth at 0.78 to 12.5 mg/L incubated for 24 hrs by CLSI broth dilution method; assay type: functional; conditions: ATCC 9763, 24 h
# Outline: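 Yeast strain subcultured on Sabouraud dextrose agar for 24–48 h at 30 °C before testing. Compounds dissolved in DMSO.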
# Enterococcus faecalis = assay: Antibacterial activity against Enterococcus faecalis ATCC 29212 measured after 18 hrs by CLSI broth dilution method; assay type: functional; conditions: ATCC 29212, 18 h; outline: as §1
# Bacillus subtilis = assay: Antibacterial activity against Bacillus subtilis ATCC 6633 assessed as diameter of zone inhibition measured after 18 hrs by CLSI disc diffusion method; assay type: functional; outline: as §3
# Staphylococcus aureus = assay: Antibacterial activity against Staphylococcus aureus ATCC 6538P measured after 18 hrs by CLSI broth dilution method; assay type: functional; outline: as §1
# [4] = test system: Meyerozyma guilliermondii; assay: Antifungal activity against Candida guilliermondii IBA 155 assessed as decrease in fungal cell growth at 0.78 to 12.5 mg/L incubated for 24 hrs by CLSI broth dilution method; assay type: functional; conditions: IBA 155, 24 h; outline: as §2
# Enterococcus faecium = assay: Antibacterial activity against Enterococcus faecium ATCC 6057 assessed as diameter of zone inhibition measured after 18 hrs by CLSI disc diffusion method; assay type: functional; outline: as §3
# Candida tropicalis [5] = assay: Antifungal activity against Candida tropicalis IBA 171 assessed as diameter of zone inhibition incubated for 24 hrs by CLSI disc diffusion method; assay type: functional
# Outline: (§4)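 Yeast disc diffusion on Mueller-Hinton agar supplemented with 2% glucose and 0.5 mg/L methylene blue. Compounds in DMSO. Yeasts subcultured on Sabouraud dextrose agar before testing. Zones read after 35 °C, 24 h.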
# Serratia marcescens [6] = assay: Antibacterial activity against Serratia marcescens ATCC 13880 assessed as fold reduction of MIC in presence of efflux pump inhibitor PAbetaN incubated for 18 hrs by broth microdilution method; assay type: functional
# Outline: (§5)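 MICs determined with and without PAβN at 50 mg/L in Mueller-Hinton broth containing 1 mM MgSO₄. 2-fold serial dilutions per CLSI. Fold change taken from the paired MICs after 35 °C, 18 h.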
# [7] = Dissociation constant, pKa1 of compound in 0.1 M NaOH by potentiometric analysis; assay type: physicochemical
# Enterobacter cloacae [8] = assay: Antibacterial activity against Enterobacter cloacae DSM 6234 measured after 18 hrs by CLSI broth dilution method; assay type: functional; conditions: DSM 6234, 18 h; outline: as §1
# Enterobacter cloacae [9] = assay: Antibacterial activity against Enterobacter cloacae DSM 6234 assessed as diameter of zone inhibition measured after 18 hrs by CLSI disc diffusion method; assay type: functional; outline: as §3
# Escherichia coli [10] = assay: Antibacterial activity against Escherichia coli ATCC 25922 assessed as diameter of zone inhibition measured after 18 hrs by CLSI disc diffusion method; assay type: functional; outline: as §3
# Pseudomonas aeruginosa [11] = assay: Antibacterial activity against Pseudomonas aeruginosa ATCC 27853 assessed as diameter of zone inhibition measured after 18 hrs by CLSI disc diffusion method; assay type: functional, organism-based; outline: as §3
# Acinetobacter baumannii [12] = assay: Antibacterial activity against Acinetobacter baumannii ATCC 19606 assessed as fold reduction of MIC in presence of efflux pump inhibitor PAbetaN incubated for 18 hrs by broth microdilution method; assay type: functional; outline: as §5
# Proteus mirabilis [13] = assay: Antibacterial activity against Proteus mirabilis ATCC 12453 assessed as fold reduction of MIC in presence of efflux pump inhibitor PAbetaN incubated for 18 hrs by broth microdilution method; assay type: functional; outline: as §5
# [14] = test system: Staphylococcus epidermidis; assay: Antibacterial activity against Staphylococcus epidermidis ATCC 12228 assessed as diameter of zone inhibition measured after 18 hrs by CLSI disc diffusion method; assay type: functional; outline: as §3
# Pseudomonas aeruginosa [15] = assay: Antibacterial activity against Pseudomonas aeruginosa ATCC 27853 assessed as fold reduction of MIC in presence of efflux pump inhibitor PAbetaN incubated for 18 hrs microdilution method; assay type: functional; outline: as §5
# [16] = test system: Meyerozyma guilliermondii; assay: Antifungal activity against Candida guilliermondii IBA 155 assessed as diameter of zone inhibition incubated for 24 hrs by CLSI disc diffusion method; assay type: functional; outline: as §4
# Escherichia coli [17] = assay: Antibacterial activity against Escherichia coli ATCC 25922 measured after 18 hrs by CLSI broth dilution method; assay type: functional; conditions: ATCC 25922, 18 h; outline: as §1
# [18] = test system: Staphylococcus epidermidis; assay: Antibacterial activity against Staphylococcus epidermidis ATCC 12228 measured after 18 hrs by CLSI broth dilution method; assay type: functional; conditions: ATCC 12228, 18 h; outline: as §1
# Acinetobacter baumannii [19] = assay: Antibacterial activity against Acinetobacter baumannii ATCC 19606 assessed as diameter of zone inhibition measured after 18 hrs by CLSI disc diffusion method; assay type: functional; outline: as §3
# Serratia marcescens [20] = conditions: ATCC 13880
# Burkholderia cepacia = assay: Antibacterial activity against Burkholderia cepacia ATCC 25416 measured after 18 hrs by CLSI broth dilution method; assay type: functional; conditions: ATCC 25416, 18 h; outline: as §1
# [21] = test system: Bordetella bronchiseptica; assay: Antibacterial activity against Bordetella bronchiseptica ATCC 4617 assessed as diameter of zone inhibition measured after 18 hrs by CLSI disc diffusion method; assay type: functional; outline: as §3
# Candida tropicalis [22] = assay: Antifungal activity against Candida tropicalis IBA 171 assessed as decrease in fungal cell growth at 0.78 to 12.5 mg/L incubated for 24 hrs by CLSI broth dilution method; assay type: functional; conditions: IBA 171, 24 h; outline: as §2
# Enterobacter cloacae [23] = assay: Antibacterial activity against Enterobacter cloacae DSM 6234 assessed as fold reduction of MIC in presence of efflux pump inhibitor PAbetaN incubated for 18 hrs by broth microdilution method; assay type: functional; outline: as §5
# Candida parapsilosis = assay: Antifungal activity against Candida parapsilosis ATCC 22019 assessed as diameter of zone inhibition incubated for 24 hrs by CLSI disc diffusion method; assay type: functional; outline: as §4
# Klebsiella pneumoniae = assay: Antibacterial activity against Klebsiella pneumoniae ATCC 13883 assessed as fold reduction of MIC in presence of efflux pump inhibitor PAbetaN incubated for 18 hrs by broth microdilution method; assay type: functional; outline: as §5
# Saccharomyces cerevisiae [24] = assay: Antifungal activity against Saccharomyces cerevisiae ATCC 9763 diameter of zone inhibition incubated for 24 hrs by CLSI disc diffusion method; assay type: functional
# Outline: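 Disc-diffusion run on Mueller-Hinton II agar with 2% glucose and 0.5 mg/L methylene blue, using compounds in DMSO. Yeast was precultured on Sabouraud dextrose agar (24–48 h, 30 °C). Zones read after 24 h at 35 °C.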
Compound,MIC [1] [µg/mL],MIC (Candida albicans) [µg/mL],diameter of the inhibition zone (DIZ) (Proteus mirabilis [2]),MIC (Saccharomyces cerevisiae [3]) [µg/mL],MIC (Enterococcus faecalis) [µg/mL],diameter of the inhibition zone (DIZ) (Bacillus subtilis) [mm],MIC (Staphylococcus aureus) [µg/mL],MIC [4] [µg/mL],diameter of the inhibition zone (DIZ) (Enterococcus faecium),diameter of the inhibition zone (DIZ) (Candida tropicalis [5]),fold change (FC) (Serratia marcescens [6]),pKa [7],MIC (Enterobacter cloacae [8]) [µg/mL],diameter of the inhibition zone (DIZ) (Enterobacter cloacae [9]),diameter of the inhibition zone (DIZ) (Escherichia coli [10]),diameter of the inhibition zone (DIZ) (Pseudomonas aeruginosa [11]),fold change (FC) (Acinetobacter baumannii [12]),fold change (FC) (Proteus mirabilis [13]),diameter of the inhibition zone (DIZ) [14] [mm],fold change (FC) (Pseudomonas aeruginosa [15]),other results
C[Si]1(C)OB(O)c2ccc(F)c(F)c21,200,100,12 mm,12.5,100,28,25,3.12,18 mm,12 mm,8,6.1,> 400,inactive,inactive,inactive,4,2,33,32,diameter of the inhibition zone (DIZ) [16]: 30 mm; MIC (Escherichia coli [17]): > 400 µg/mL; MIC [18]: 50 µg/mL; diameter of the inhibition zone (DIZ) (Acinetobacter baumannii [19]): inactive; DIZ (Serratia marcescens [20]): inactive; MIC (Burkholderia cepacia): > 400 µg/mL; diameter of the inhibition zone (DIZ) [21]: inactive; MIC (Candida tropicalis [22]): 6.25 µg/mL; fold change (FC) (Enterobacter cloacae [23]): 32; diameter of the inhibition zone (DIZ) (Candida parapsilosis): 11 mm; fold change (FC) (Klebsiella pneumoniae): 16; diameter of the inhibition zone (DIZ) (Saccharomyces cerevisiae [24]): 30 mm
C[Si]1(C)OB(O)c2c(C=O)cc(F)c(F)c21,400,400,inactive,100,400,18,50,400,inactive,11 mm,2,5.2,> 400,inactive,inactive,inactive,2,2,28,4,diameter of the inhibition zone (DIZ) [16]: 12 mm; MIC (Escherichia coli [17]): > 400 µg/mL; MIC [18]: 100 µg/mL; diameter of the inhibition zone (DIZ) (Acinetobacter baumannii [19]): inactive; DIZ (Serratia marcescens [20]): inactive; MIC (Burkholderia cepacia): > 400 µg/mL; diameter of the inhibition zone (DIZ) [21]: inactive; MIC (Candida tropicalis [22]): 200 µg/mL; fold change (FC) (Enterobacter cloacae [23]): 64; diameter of the inhibition zone (DIZ) (Candida parapsilosis): inactive; fold change (FC) (Klebsiella pneumoniae): 32; diameter of the inhibition zone (DIZ) (Saccharomyces cerevisiae [24]): 13 mm
C[Si]1(C)OB(O)c2ccc(Cl)cc21,100,12.5,inactive,6.25,100,34,50,25,14 mm,15 mm,16,7.3,> 400,inactive,inactive,inactive,16,4,33,32,diameter of the inhibition zone (DIZ) [16]: 30 mm; MIC (Escherichia coli [17]): 400 µg/mL; MIC [18]: 25 µg/mL; diameter of the inhibition zone (DIZ) (Acinetobacter baumannii [19]): 13 mm; DIZ (Serratia marcescens [20]): inactive; MIC (Burkholderia cepacia): > 400 µg/mL; diameter of the inhibition zone (DIZ) [21]: 11 mm; MIC (Candida tropicalis [22]): 6.25 µg/mL; fold change (FC) (Enterobacter cloacae [23]): 64; diameter of the inhibition zone (DIZ) (Candida parapsilosis): 18 mm; fold change (FC) (Klebsiella pneumoniae): 32; diameter of the inhibition zone (DIZ) (Saccharomyces cerevisiae [24]): 47 mm
C[Si]1(C)OB(O)c2c(F)c3c(c(F)c21)B(O)OC3,50,> 400,inactive,> 400,25,29,6.25,> 400,28 mm,inactive,16,4.7,200,17 mm,inactive,inactive,8,4,35,8,diameter of the inhibition zone (DIZ) [16]: inactive; MIC (Escherichia coli [17]): 200 µg/mL; MIC [18]: 6.25 µg/mL; diameter of the inhibition zone (DIZ) (Acinetobacter baumannii [19]): 15 mm; DIZ (Serratia marcescens [20]): inactive; MIC (Burkholderia cepacia): 50 µg/mL; diameter of the inhibition zone (DIZ) [21]: inactive; MIC (Candida tropicalis [22]): > 400 µg/mL; fold change (FC) (Enterobacter cloacae [23]): 8; diameter of the inhibition zone (DIZ) (Candida parapsilosis): inactive; fold change (FC) (Klebsiella pneumoniae): 16; diameter of the inhibition zone (DIZ) (Saccharomyces cerevisiae [24]): inactive
